PGC1a Ac signal = raises PGC1a acetylation signal in U2OS cells | U2OS PGC1a acetylation AlphaScreen, overnight | activation, % at 15.6 µM | 350,000 tested, 0.21% active | AID 651723;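 active = every replicate reaching activation of at least 50%, whatever the mean replicate activation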;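 note: hits raise the AlphaScreen acetylation signal above neutral controls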
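System: flag-PGC1a/GCN5 U2OS cells / Input: 7000 cells/well / Compound: single test concentration per compound / Incubation: overnight compound treatment, 37 °C / Technique: AlphaScreen on lysates with anti-acetyl-lysine antibody, acceptor and donor beads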
Active calls of the source: *. The full list was thinned out, with hits kept by preference.

SMILES	PGC1a Ac signal
C#CCN(C[C@@H]1[C@@H](OC(=O)Nc2cccs2)[C@@H](OC(=O)Nc2cccs2)Cn2c(=O)ccc(=O)n21)S(=O)(=O)c1ccc(C)cc1	-43
C/C=C(/C)C(=O)O[C@@H]1c2cc(OC)c(OC)c(OC)c2-c2c(cc3c(c2OC)OCO3)C[C@H](C)[C@]1(C)O	167*
CSCC(O)Cn1[nH]c(=O)c2cc(Cl)c(Cl)cc2c1=O (stereo unspecified)	-84
COc1cccc(CN2C[C@@H]3N[C@H](C2)C3c2ccc(-c3cccc(C#N)c3)cc2)c1 (stereo partly specified)	79*
Cc1cccc(CCN(CC(=O)NC(C)(C)C)C(=O)c2csnn2)c1	-47
C[C@@H]1CN([C@H](C)CO)C(=O)CCCn2nncc2CO[C@H]1CN(C)C(=O)C1CC1	-51
O=[N+]([O-])c1ccc(S(=O)(=O)c2cccc(C(F)(F)F)c2)nc1	172*
COc1ccccc1NC(=O)c1ccc(NC(=O)CNC(=O)c2ccc(OC)c(OC)c2)cc1	71*
Nc1nc(Nc2ccccc2)nc2ccccc12	52*
CCOc1ccc(/C=C/C(=O)Oc2ccccc2)cc1	154*
CC(C)NC(=O)N(C)C[C@H]1OCCCC[C@@H](C)Oc2ccc(NC(=O)Cc3ccccc3)cc2C(=O)N([C@@H](C)CO)C[C@H]1C	-55
Cc1c(CCOC(=O)CC23CC4CC(CC(C4)C2)C3)sc[n+]1Cc1ccccc1	61*
O=C(Nc1ccc(CN2CCOCC2)cc1)c1ccc(F)cc1	-54
CC1=C(C(=O)OCc2ccc3c(c2)OCO3)C(c2ccccc2)NC(=O)N1 (stereo unspecified)	-56
Cc1ccc(Nc2nc(-c3c(C)nc4ncccn34)cs2)cc1	80*
CCCOc1ccc2c(c1)C(=NN=C(N)N)c1cc(OCCC)ccc1-2	75*
Cc1cccc(C)c1NC(=O)C(NC(=O)c1ccccn1)c1ccc([N+](=O)[O-])cc1 (stereo unspecified)	-42
Cc1noc(C)c1NC(=O)N(C)C[C@@H]1Oc2ccc(NS(=O)(=O)c3cn(C)cn3)cc2C(=O)N([C@@H](C)CO)C[C@@H]1C	-46
CC(C)(C)c1ccc2c(c1)OC(C(=O)N/N=C/c1ccc([N+](=O)[O-])o1)CO2 (stereo unspecified)	165*
N#CCSc1nnc(COc2ccc3ccccc3c2)o1	52*
CC(=O)c1cccc(NC(=O)Nc2cccnc2)c1	-50
CC1=CCC2C(=O)N(c3cccc(C(=O)NCc4ccccc4)c3)C(=O)C2C1 (stereo unspecified)	-63
CCSc1ccc(NC(=O)c2cccnc2)cc1	226*
COc1ccc(CCNC(=O)COC(=O)c2ccco2)cc1OC	108*
CCn1nccc1C(=O)Nc1ccccc1OC	-42
SMILES	PGC1a Ac signal
COc1ccc(N=C2C(=Nc3ccc(OC)cc3)N(c3ccc(OC)cc3)C(=S)N2C(=O)c2ccc(OC)cc2)cc1	-46
Cc1cccc(C(=O)O/N=C/c2c(Cl)n(C)c3ccccc23)c1	1
COC(=O)C1=CN(Cc2ccc(OC)c(OC)c2)C=C(C(=O)OC)C1c1cccc(O)c1	-74
COc1cc(CN2CCN(Cc3ccccc3C(F)(F)F)CC2)cc(OC)c1OC	-63
Cc1nc([N+](=O)[O-])c(Br)n1CC(=O)c1ccc(Br)cc1	-64
O=C(OCc1cnc(Cl)s1)c1cccs1	-94
O=C(COC(=O)c1ccccc1C(=O)c1ccc(Cl)c([N+](=O)[O-])c1)NC1CCCCCC1	160*
O=C(O)c1cccc(N2C(=O)CSC2c2c(F)cccc2Cl)c1 (stereo unspecified)	56*
C[C@@H]1CCCCO[C@H](CN(C)C(=O)NC2CCCCC2)[C@@H](C)CN([C@@H](C)CO)C(=O)c2cc(NC(=O)NC3CCCCC3)ccc2O1	-45
CC(=O)Nc1ccc(NC2=C/C(=N/S(=O)(=O)c3cccs3)c3ccccc3C2=O)cc1	-70
C/C(N)=C(/C#N)C(=O)COc1ncnc2ccc(Br)cc12	90*
C[C@H](NS(=O)(=O)c1ccc2c(c1)OCCCO2)C(=O)N1CCN(Cc2ccccc2)CC1	-47
Cc1c(/C(O)=C2\C(=O)C(=O)N(CCCN(C)C)C2c2ccccc2)cnn1-c1ccccc1 (stereo unspecified)	-82
COc1cccc(N2CCN(c3ncnc4c3[nH]c3ccc(F)cc34)CC2C)c1 (stereo unspecified)	-77
COc1ccc(C(NC(=O)c2c(F)c(F)c(F)c(F)c2F)c2ccccc2)cc1 (stereo unspecified)	-85
O=C(CCl)Nc1cc(SCC(O)CO)cc([N+](=O)[O-])c1 (stereo unspecified)	-53
C[C@@H]1CN([C@@H](C)CO)S(=O)(=O)c2ccc(C#CC3CCCCC3)cc2O[C@H]1CN(C)Cc1cccnc1	-60
O=c1c2c3c(sc2n2cnnc2n1Cc1ccccc1)CN(Cc1ccccc1)CC3	73*
C[C@@H]1CN([C@@H](C)CO)S(=O)(=O)c2ccc(-c3ccc(F)cc3)cc2O[C@H]1CN(C)C(=O)C1CCCCC1	-64
O=C(CCCCCN1C(=O)c2cccc3cccc(c23)C1=O)NCc1cccnc1	494*
C=CC(=O)Nc1cccc(Oc2ccnc(Nc3ccc(N4CCN(C)CC4)cc3)n2)c1	-40
CC(C)CC#Cc1ccc2c(c1)O[C@H](CN(C)C)[C@@H](C)CN([C@H](C)CO)S2(=O)=O	59*
CC(=O)c1cccc(NC(=S)NC(=O)c2ccc(Br)cc2)c1	-41
COc1cc(/C=C2\SC(=O)NC2=O)ccc1Oc1ccc([N+](=O)[O-])cn1	-42
CSc1nc(SC)c2c3c(oc2n1)COC(C)(C)C3	58*
SMILES	PGC1a Ac signal
COc1ccc(S(=O)(=O)N(C)C[C@@H]2Oc3cc(C#CC4CC4)ccc3S(=O)(=O)N([C@H](C)CO)C[C@@H]2C)cc1	56*
Cn1c(O)c(C(C#N)=C2N=c3ccccc3=N2)c2ccccc21	72*
COc1ccc(S(=O)(=O)N(C)C[C@@H]2Oc3ccc(NC(=O)CCN4CCOCC4)cc3C(=O)N([C@H](C)CO)C[C@H]2C)cc1	-50
O=C(CCl)NCc1cc(-c2ccc(Cl)cc2)no1	52*
Fc1cccc(-c2ccc([C@@H]3[C@@H]4CN(Cc5nccs5)C[C@H]3N4)cc2)c1	75*
CCOc1ccc(C(C)=O)cc1N1C(=O)C2C3C=CC(C3=C(C)C)C2C1=O (stereo unspecified)	-44
COC(=O)c1cc(Cl)c(NS(=O)(=O)c2ccccc2)cc1OC	-48
CS(=O)(=O)c1ncc(Cl)c(C(=O)Nc2ccc(N3CCOCC3)cc2)n1	81*
O=C(CCl)N=c1sccn1Cc1ccc(Cl)cc1Cl	-66
N#Cc1c(-c2cccc(Br)c2)cc(-c2ccco2)[nH]c1=O	-43
O=C(O)CSc1nnc(COc2cccc3ccccc23)o1	-42
O=S(=O)(c1ccc(-c2ccccc2)cc1)N1C[C@@H]2N[C@H](C1)[C@@H]2c1ccc(-c2cccnc2)cc1	-55
O=C1C=CCCN1C(=O)/C=C/c1ccccc1Cl	-73
C[C@H](NC(=O)C[C@H]1CC[C@@H](NC(=O)C2CC2)[C@H](CO)O1)c1ccccc1	-52
COc1cccc(-c2ccc(C3[C@@H]4CN(C(=O)C5CC5)C[C@H]3N4)cc2)c1 (stereo partly specified)	57*
CC(=O)Oc1ccc(-c2csnn2)cc1	-95
CC1(C)CC(=O)C(N=Nc2cc(Cl)c(Cl)c(Cl)c2)=C(O)C1	-48
CCNC(=S)NNC(=O)c1csc2ccccc12	-59
O=C(Nc1ccc(F)cc1)c1sc2cc(C(F)(F)F)cnc2c1-c1cccs1	-114
On1onc2c3cc(-c4ccccc4)nc3ccc21	620*
CC(=O)c1ccc(NC(=O)CSCC(=O)Nc2ccc3ccccc3c2)cc1	-56

Screening data deposited in PubChem BioAssay by Broad Institute.
